Results from paper PMC3474356 (Chemistry & biology, 2011).

Key:
P. falciparum 3D7 strain = assay: P. falciparum 3D7 growth inhibition; type: cell-based; details: Plasmodium falciparum, 3D7, read-out: EC50 growth 3D7
P. falciparum Dd2 strain = assay: P. falciparum Dd2 growth inhibition; type: cell-based; details: Plasmodium falciparum, DD2, read-out: EC50 growth Dd2
[1] = system: Dd2-scDHOD parasite strain; assay: Transgenic Dd2-scDHOD growth inhibition; type: cell-based; details: Plasmodium falciparum, DD2, read-out: EC50 growth Dd2-scDHOD
pfNDH2 = pfNDH2 (Plasmodium falciparum, UniProt Q8I302); assay: pfNDH2 enzyme activity assay; type: biochemical
pfDHOD = target: T1, pfDHOD (Plasmodium falciparum, UniProt Q08210); assay: pfDHOD chromogen; type: biochemical
T1 sequence (Q08210 24-569): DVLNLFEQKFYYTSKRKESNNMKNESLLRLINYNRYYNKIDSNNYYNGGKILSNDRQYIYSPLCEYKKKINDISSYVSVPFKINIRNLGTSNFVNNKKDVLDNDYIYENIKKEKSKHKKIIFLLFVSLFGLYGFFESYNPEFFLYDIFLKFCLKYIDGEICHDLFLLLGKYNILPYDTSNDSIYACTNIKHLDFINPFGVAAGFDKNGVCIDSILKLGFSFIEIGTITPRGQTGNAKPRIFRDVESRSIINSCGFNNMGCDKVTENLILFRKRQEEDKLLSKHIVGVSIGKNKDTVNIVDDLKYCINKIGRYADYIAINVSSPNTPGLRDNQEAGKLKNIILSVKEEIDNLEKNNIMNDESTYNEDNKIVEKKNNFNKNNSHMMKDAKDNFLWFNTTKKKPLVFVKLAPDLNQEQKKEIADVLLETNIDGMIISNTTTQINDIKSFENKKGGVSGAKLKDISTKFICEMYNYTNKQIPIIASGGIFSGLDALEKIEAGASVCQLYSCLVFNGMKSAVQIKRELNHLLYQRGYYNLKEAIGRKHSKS
Method in brief: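 DCIP reduction assay in 384-well format. Test compound in serial dilution; reaction started by adding pfDHOD and run for 10 min at 25 °C. Read-out A600.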

hsCYT bc1 = hsCYT bc1 (Homo sapiens, UniProt P00156); assay: Cytochrome c reductase activity, human; type: biochemical
Method in brief: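 Mitochondria from HEK293 cells pelleted at 400 g for 10 min, disrupted by N2 cavitation, then debris spin, 10,000 g pellet and 1–2 M sucrose gradient. Mitochondria (40 ug/ml) in 250 mM sucrose, 50 mM KH2PO4, 0.2 mM EDTA, 1 mM NaN3, 2.5 mM KCN with 50 uM cytochrome c. Started with 25 uM decylubiquinol; cytochrome c reduction read at 550 nm over the first 60 s.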

liver stage P. berghei = assay: P. berghei liver stage assay in HepG2 cells; type: cell-based; details: Plasmodium berghei, HepG2, 45 h, read-out: IC50 liver stage P. berghei
Method in brief: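 Luciferase-expressing P. berghei ANKA sporozoites (4,000, from mosquito salivary glands) infect 12,000 HepG2 cells with or without test compound; final DMSO 0.3%. Parasite growth is read by luciferase luminescence 45 h post-infection. Results are mean ± SD, and experiments were repeated 2-3 times.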

In the case of `O=C1C(O)=C([C@H]2CC[C@H](c3ccc(Cl)cc3)CC2)C(=O)c2ccccc21` [atovaquone], the EC50 (P. falciparum 3D7 strain) is reported as 1 nM, the EC50 (P. falciparum Dd2 strain) is reported as 1 nM and the EC50 [1] is reported as over 5000 nM. The IC50 (pfNDH2) was over 20000 nM, the IC50 (pfDHOD) was over 20000 nM and the IC50 (hsCYT bc1) was 350 ± 12 nM. For the same compound, the IC50 (liver stage P. berghei) was 0.3 nM.
